A selection: hits, their analogues and other compounds. The true share with any hit is near 3.4%.
MEKK2 WT-MEK5 = raises or lowers MEK5 binding to wildtype human MEKK2 PB1 domain | AID 1531 | 1.1% of 290,000 active | binding response (% of control), % at 10 µM | Q9Y2U5 | bead flow cytometry, Alexa488-MEK5 binding to MEKK2 WT; actives lie on both sides; in the data active means binding response below about 67% or above about 130%
MEKK2 mut-MEK5 = signal of MEK5 binding to mutant human MEKK2 PB1 domain | 0.35% of 290,000 active | percent response, % at 10 µM | bead flow cytometry, Alexa488-MEK5 binding to MEKK2 mutant; in the data active means percent response above about 24%, passing the limit was not always enough
IMP-1 inh = inhibitors of Pseudomonas aeruginosa IMP-1 metallo-beta-lactamase; AID 1556; purified IMP-1, nitrocefin hydrolysis, epi-absorbance fluorescence; 0.45% of 290,000 active; inhibition, % at 5.6 µM;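 active means inhibition above the mean plus 3 SD of all compounds in the same screening run, cut at about 4.5% in these data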;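 further: 0% = IMP-1 with DMSO and 100% = DMSO wells lacking enzyme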
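system = purified recombinant IMP-1 beta-lactamase | amount = 0.2 nM IMP-1, as dispensed | medium = HEPES buffer pH 7.1 with ZnSO4 and Brij 35 | times = 25 °C, 15 min preincubation, 25 min reaction | detection = plate fluorescence quenching by hydrolysis product, ex 480/em 530 nm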
MEKK3 PB1 HTS = MEKK3-MEK5 PB1 interaction, increase or decrease; AID 1529; bead-based flow cytometry, Alexa488-MEK5 binding to MEKK3; actives lie on both sides; 0 = blocked by unlabeled MEK5, 100 = vehicle; 1.4% of 290,000 active; binding response (% of control), % at 10 µM;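 active means binding response more than 3 SD above or below the average of its plate-row segment, actives on both sides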;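 further: Alexa488 bead fluorescence after subtracting the streptavidin-only scavenger bead signal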
Target sequence (Q99759 whole entry, looked up): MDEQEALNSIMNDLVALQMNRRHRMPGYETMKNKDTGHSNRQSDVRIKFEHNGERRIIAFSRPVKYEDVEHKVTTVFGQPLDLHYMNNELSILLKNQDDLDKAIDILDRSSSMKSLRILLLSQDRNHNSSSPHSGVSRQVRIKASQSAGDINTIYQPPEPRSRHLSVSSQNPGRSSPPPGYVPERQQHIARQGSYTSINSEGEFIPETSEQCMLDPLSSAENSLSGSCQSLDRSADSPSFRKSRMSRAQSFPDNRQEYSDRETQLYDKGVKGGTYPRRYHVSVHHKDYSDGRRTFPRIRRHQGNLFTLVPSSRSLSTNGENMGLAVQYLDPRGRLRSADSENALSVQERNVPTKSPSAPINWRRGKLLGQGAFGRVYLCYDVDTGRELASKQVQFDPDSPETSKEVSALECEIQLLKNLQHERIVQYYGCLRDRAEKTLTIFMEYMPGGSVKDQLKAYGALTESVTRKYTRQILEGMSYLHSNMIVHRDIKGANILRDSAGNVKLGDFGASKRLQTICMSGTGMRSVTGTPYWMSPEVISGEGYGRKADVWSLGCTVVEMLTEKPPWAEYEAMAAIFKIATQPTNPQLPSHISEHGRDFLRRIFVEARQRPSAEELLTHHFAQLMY
VIM-2 inhibitor = blocks Pseudomonas aeruginosa VIM-2 metallo-beta-lactamase. purified VIM-2, nitrocefin hydrolysis, epi-absorbance fluorescence. inhibition, % at 5.6 µM. 0.89% of 290,000 active. AID 1527;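 active means inhibition above the mean of all tested compounds plus 3 SD, cutoff set per screening run, cut at about 7.5% in these data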;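 further: red hydrolysis product quenches plate fluorescence so inhibitors raise well fluorescence; 0% = enzyme with DMSO and 100% = DMSO without enzyme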
MEKK2wt confirm = raises or lowers MEK5 binding to wildtype human MEKK2, retest | shares compounds with MEKK3 PB1 HTS | bead flow cytometry, Alexa488-MEK5 binding to MEKK2 WT; actives lie on both sides | binding response (% of control), % at 10 µM | 2.4% of 5,900 active | AID 1892; in the data active means binding response below about 16% or above about 210%; inactive means in between
MEKK2mut-MEK5 = signal of MEK5 binding to mutant human MEKK2, retest; shares compounds with MEKK3 PB1 HTS; bead flow cytometry, Alexa488-MEK5 binding to MEKK2 mutant; percent response, % at 10 µM; 2% of 5,900 active; AID 1893; in the data active means percent response mostly above about 71%, no sharp cut-off; inactive means mostly below about 38%;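 further: higher means compound restores mutant binding toward wildtype level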
MEKK3-MEK5 inh = confirmation of inhibitors of MEK5 binding to human MEKK3. shares compounds with MEKK3 PB1 HTS. bead flow cytometry, Alexa488-MEK5 binding to MEKK3; stronger effect = lower value. binding response (% of control), % at 10 µM. 1.8% of 5,900 active. AID 1894;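 active means binding response below 72% of control, or above a set upper limit, though filed actives all read lower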;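 further: 100% = DMSO only wells and 0% = binding blocked by excess unlabeled MEK5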
* marks the source's active call; other numbers are inactive results; x = not tested or not shown; [ ] = dose if it differs, or a comment.

SMILES	MEKK2 WT-MEK5	MEKK2 mut-MEK5	IMP-1 inh	MEKK3 PB1 HTS	VIM-2 inhibitor	MEKK2wt confirm	MEKK2mut-MEK5	MEKK3-MEK5 inh
C=CCOc1nc2c(c(=O)n(C)c(=O)n2C)n1Cc1c(Cl)cccc1Cl	89	-6	-1	81*[inhibitor]	3	100	-4	104
CCN1CCN(CCCN(Cc2ccco2)C(=S)Nc2ccc(Cl)cc2)CC1	104	0	-2	101	0	x	x	x
CC1CCCN(C(=O)C2CCN(CC(C)c3ccccc3)CC2)C1 (configuration not stated)	101	2	-3	107	-2	x	x	x
Cc1cc(C)c(S(=O)(=O)c2ccccc2C(=O)O)c(C)c1	124	6	-3	126*	-2	101	9	104
COC(=O)C1=C(C(=O)OC)[C@@H]2N(C)c3ccc(OC)cc3[C@@]23C[C@@H](C(=O)OC)N(C(=O)NC2CCCCC2)C3=N1	3.0*[inhibitor]	-24	x	2.0*[inhibitor]	x	100	-2	103
CNc1ncc(-c2nnnn2-c2ccccc2)c(-c2ccccc2)n1	102	6	-1	102	-2	x	x	x
O=C(NCc1ccccn1)Nc1ccc(Br)cc1	110	7	-1	105	1	x	x	x
O=C(COC(=O)/C=C/c1cccs1)NC(=O)Cc1ccccc1	112	-2	-3	138*	-3	101	3	101
CCOCCCNC(=S)NCCCNc1nc2cc3c(cc2cc1C#N)OCO3	-4.0*[inhibitor]	-18	-1	1.0*[inhibitor]	-1	97	-2	99
CCCCn1c(=O)c2ccccc2c2ccccc2c1=O	99	7	-4	99	0	x	x	x
CCc1ccc(OCC2c3cc(OC)c(OC)cc3CCN2C(=S)NC)cc1 (configuration not stated)	117	0	-3	134*	-4	102	7	102
Cc1ccc(C(C(=O)NCc2ccccc2)N(C(=O)c2csnn2)C2CC2)cc1 (configuration not stated)	93	-3	0	102	-1	x	x	x
Cc1ccc2[nH]c3c(c2c1)CCc1cn[nH]c1-3	x	x	-3	x	-2	x	x	x
CC(C)C(=O)Nc1cccc(-c2csc(-c3ccccc3)n2)c1	110	0	-2	139*	-1	95	-1	103
O=C(Cc1csc(Nc2nc(=S)[nH]c3ccccc23)n1)NCc1ccc(Cl)cc1	99	3	-3	95	0	x	x	x
CCOC(=O)C1=C(CC)OC(N)=C(C#N)C1c1cccs1 (configuration not stated)	76	-14	-1	74*[inhibitor]	-2	102	0	108
O=C(NNCC(O)COc1ccccc1)c1ccccc1 (configuration not stated)	105	0	-2	138*	-1	91	-6	101
CN(C)c1ccc(/C=N\Nc2nc(-c3ccccc3)cc(=O)[nH]2)cc1	97	-1	-1	59*[inhibitor]	-1	91	-12	90
O=C(NN1C(=O)c2cc(Br)ccc2NC1c1cc(Br)cc(Br)c1O)c1ccncc1 (configuration not stated)	100	1	-3	133*	-1	97	-1	98
CCn1c(CCCCc2n[nH]c(=S)n2CC)n[nH]c1=S	91	-2	-5	95	0	x	x	x
CCC1=NC(c2ccc(OC)cc2)N(O)C1(C)C (configuration not stated)	93	-13	-3	80*[inhibitor]	1	97	10	99
Cc1ccc(S(=O)(=O)NN)c(C)c1N1CCCC1=O	58	-21	-3	44*[inhibitor]	-2	100	-11	99
CC(C)[C@H](NC(=O)Nc1ccc(Oc2ccccc2)cc1)C(=O)O	105	3	-4	104	-1	x	x	x

Assay outcomes: PubChem BioAssay, several laboratories
